Results reported in ChEMBL document CHEMBL4265908, “Structure-activity and structure-property relationships of novel Nrf2 activators with a 1,2,4-oxadiazole core and their therapeutic effects on acetaminophen (APAP)-induced acute liver injury” (Eur J Med Chem, 2018).
The source made the active and inactive calls. No cut-off for these calls is given here.

Columns and labels:
HepG2 = experiment: Cytotoxicity against human HepG2 cells at 80 uM after 24 hrs by MTT assay; type: cell-based; settings: hepg2, 24 h
[1] = target: T1, Nuclear factor erythroid 2-related factor 2 (Homo sapiens) (UniProt Q16236); experiment: Activation of Nrf2 in human HepG2-ARE-C8 cells assessed as induction of ARE-mediated luciferase activity at 1 uM after 24 hrs by luciferase reporter gene assay relative to control; type: cell-based
T1 sequence (whole entry): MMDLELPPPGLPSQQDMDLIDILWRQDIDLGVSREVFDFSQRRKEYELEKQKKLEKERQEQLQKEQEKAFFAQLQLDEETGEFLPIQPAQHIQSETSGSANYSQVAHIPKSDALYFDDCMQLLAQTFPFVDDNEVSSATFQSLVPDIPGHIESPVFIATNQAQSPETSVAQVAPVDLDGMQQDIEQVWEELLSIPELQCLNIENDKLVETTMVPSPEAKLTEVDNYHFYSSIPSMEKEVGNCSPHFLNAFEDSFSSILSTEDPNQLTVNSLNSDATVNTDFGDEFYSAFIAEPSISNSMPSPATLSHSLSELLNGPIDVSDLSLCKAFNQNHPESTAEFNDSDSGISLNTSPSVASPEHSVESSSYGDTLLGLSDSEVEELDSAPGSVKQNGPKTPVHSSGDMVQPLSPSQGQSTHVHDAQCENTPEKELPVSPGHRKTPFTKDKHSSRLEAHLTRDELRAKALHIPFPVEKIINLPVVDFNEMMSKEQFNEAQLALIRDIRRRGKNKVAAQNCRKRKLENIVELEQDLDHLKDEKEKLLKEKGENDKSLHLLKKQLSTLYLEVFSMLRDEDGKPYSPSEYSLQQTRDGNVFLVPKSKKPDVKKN
Summary of the method: (§1)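 HepG2-ARE-C8 cells stably carrying ARE-luciferase, grown in DMEM with 10% FBS at 37 °C and 5% CO2. Seeded at 5 × 10^4 cells/well, left overnight, then given compound diluted from a 10 mM DMSO stock for 24 h. Cells lysed and luciferase read as RLU. Inductivity = (RLUtest − RLUblank)/(RLUcontrol − RLUblank), with DMSO as control. Mean ± SEM of three experiments.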

[2] = target: T1, Nuclear factor erythroid 2-related factor 2 (Homo sapiens); experiment: Activation of Nrf2 in human HepG2-ARE-C8 cells assessed as induction of ARE-mediated luciferase activity at 20 uM after 24 hrs by luciferase reporter gene assay relative to control; type: cell-based; summary of the method: as §1
[3] = target: T1, Nuclear factor erythroid 2-related factor 2 (Homo sapiens); experiment: Activation of Nrf2 in human LO2 cells cotreated with Nrf2 siRNA assessed as increase in Nrf2 mRNA expression level at 20 uM by qRT-PCR analysis; type: cell-based
Summary of the method: (§2)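 LO2 cells plated at 7 × 10^5 per 60 mm dish and transfected with 50 nM Nrf2 siRNA (scrambled siRNA as control). After 24 h, fresh medium was added and cells grown a further 48 h. Then 20 μM compound for 12 h. Nrf2, NQO1, GCLM and HO-1 mRNA measured by qRT-PCR, normalized to GAPDH, as fold over control.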

[4] = target: T1, Nuclear factor erythroid 2-related factor 2 (Homo sapiens); experiment: Activation of Nrf2 in human LO2 cells cotreated with Nrf2 siRNA assessed as increase in NQO1 mRNA expression level at 20 uM by qRT-PCR analysis; type: cell-based; summary of the method: as §2
[5] = target: T1, Nuclear factor erythroid 2-related factor 2 (Homo sapiens); experiment: Activation of Nrf2 in human LO2 cells cotreated with Nrf2 siRNA assessed as increase in HO-1 mRNA expression level at 20 uM by qRT-PCR analysis; type: cell-based; summary of the method: as §2
[6] = target: T1, Nuclear factor erythroid 2-related factor 2 (Homo sapiens); experiment: Activation of Nrf2 in human LO2 cells assessed as increase in HO-1 mRNA expression level by qRT-PCR analysis; type: cell-based
Summary of the method: (§3)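 LO2 cells in DMEM with 10% FBS were exposed to 0, 2.5, 5, 10, 20 or 40 μM compound for 12 h. Transcripts measured by qRT-PCR: 40 cycles of 95 °C for 5 s and 60 °C for 30 s. Normalized to GAPDH and expressed as fold over the untreated control. Mean ± SD, n = 3.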

[7] = target: T1, Nuclear factor erythroid 2-related factor 2 (Homo sapiens); experiment: Activation of Nrf2 in human LO2 cells assessed as increase in NQO1 mRNA expression level by qRT-PCR analysis; type: cell-based; summary of the method: as §3
[8] = Lipophilicity, log D of the compound at pH 7.4 by potentiometric titration method; type: physicochemical; settings: buffer
Summary of the method: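 Intrinsic aqueous solubility and logD at pH 7.4 determined by Avdeef-Bucher potentiometric titration on a pION Gemini Profiler.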

Mus musculus [9] = experiment: In vivo activation of Nrf2 in APAP-induced liver injury in C57BL/6 mouse assessed as increase in Nrf2 protein expression level at 10 to 100 mg/kg, ip administered for 7 consecutive days followed by APAP challenge 1 hr post last compound dose and measured after 24 hrs by Western blot analysis; type: functional, organism-based
Summary of the method: (§4)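 Female C57BL/6 mice (20–25 g, n = 10/group) received 10, 50 or 100 mg/kg/day ip in saline for 7 days. One hour after the last dose they received APAP 300 mg/kg in saline. Killed 24 h later. Serum ALT/AST by kit. Liver homogenates (pH 7.0 phosphate) used for GSH (A420, μmol/g protein), GST (A412, U/mg protein) and SOD. Liver also analyzed by western blot (β-actin normalized), qRT-PCR (GAPDH normalized) and H&E.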

Mus musculus [10] = experiment: In vivo activation of Nrf2 in APAP-induced liver injury in C57BL/6 mouse assessed as increase in NQO1 protein expression level at 10 to 100 mg/kg, ip administered for 7 consecutive days followed by APAP challenge 1 hr post last compound dose and measured after 24 hrs by Western blot analysis; type: functional, organism-based; summary of the method: as §4
Mus musculus [11] = experiment: In vivo activation of Nrf2 in APAP-induced liver injury in C57BL/6 mouse assessed as increase in NQO1 mRNA expression level administered ip for 7 consecutive days followed by APAP challenge 1 hr post last compound dose and measured after 24 hrs by qRT-PCR analysis; type: functional, organism-based; summary of the method: as §4
Mus musculus [12] = experiment: In vivo activation of Nrf2 in APAP-induced liver injury in C57BL/6 mouse assessed as increase in Nrf2 mRNA expression level administered ip for 7 consecutive days followed by APAP challenge 1 hr post last compound dose and measured after 24 hrs by qRT-PCR analysis; type: functional, organism-based; summary of the method: as §4
Mus musculus [13] = experiment: In vivo activation of Nrf2 in APAP-induced liver injury in C57BL/6 mouse assessed as increase in HO-1 mRNA expression level administered ip for 7 consecutive days followed by APAP challenge 1 hr post last compound dose and measured after 24 hrs by qRT-PCR analysis; type: functional, organism-based; summary of the method: as §4
Mus musculus [14] = experiment: In vivo activation of Nrf2 in APAP-induced liver injury in C57BL/6 mouse assessed as increase in GCLM mRNA expression level administered ip for 7 consecutive days followed by APAP challenge 1 hr post last compound dose and measured after 24 hrs by qRT-PCR analysis; type: functional, organism-based; summary of the method: as §4
Mus musculus [15] = experiment: Hepatoprotective activity against APAP-induced liver injury in C57BL/6 mouse assessed as increase in GSH levels administered ip for 7 consecutive days followed by APAP challenge 1 hr post last compound dose and measured after 24 hrs; type: functional, organism-based; summary of the method: as §4
Mus musculus [16] = experiment: Hepatoprotective activity against APAP-induced liver injury in C57BL/6 mouse assessed as increase in GST levels administered ip for 7 consecutive days followed by APAP challenge 1 hr post last compound dose and measured after 24 hrs; type: functional, organism-based; summary of the method: as §4

In the case of `Cc1ccc(-c2noc(-c3ccc(F)c(F)c3)n2)cn1`, the Activity (HepG2) is reported as “Non-Toxic”, the Activity [1] is reported as 16.1 and the Activity [2] is reported as 24.7. The Activity [3] was “Active”, the Activity [4] was “Active” and the Activity [5] was “Active”. For the same compound, the Activity [6] was “Dose-dependent effect”, the Activity [7] was “Dose-dependent effect” and the logD [8] was 3.07. For the same compound, the Activity (Mus musculus [9]) was “Active”, the Activity (Mus musculus [10]) was “Active” and the Activity (Mus musculus [11]) was “Dose-dependent effect”. The Activity (Mus musculus [12]) was “Dose-dependent effect”, the Activity (Mus musculus [13]) was “Dose-dependent effect” and the Activity (Mus musculus [14]) was “Dose-dependent effect”. The Activity (Mus musculus [15]) was “Dose-dependent effect” and the Activity (Mus musculus [16]) was “Dose-dependent effect”.
